Converted amounts (≈) assume the structure as drawn.
Key:
Staphylococcus aureus [1] = assay: Antibacterial activity against Staphylococcus aureus ATCC 25923 after 24 hrs by NCCLS two fold broth microdilution method; type: functional; conditions: ATCC 25923, 24 h
Procedure, shortened: (§1)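 Two-fold serial broth microdilution in 96-well plates following NCCLS. Compounds were dissolved in DMSO as stocks, then diluted in Mueller–Hinton broth to final concentrations of 0.5–512 µg/mL. Plates were inoculated and incubated at 37 °C for 24 h, with growth read visually and spectrophotometrically. MIC was taken as the lowest concentration giving complete growth inhibition. Run in triplicate, with a DMSO-plus-inoculum solvent control.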

Staphylococcus aureus [2] = assay: Antibacterial activity against methicillin-resistant Staphylococcus aureus N315 after 24 hrs by NCCLS two fold broth microdilution method; type: functional; conditions: N315, 24 h
Procedure, shortened: (§2)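 Two-fold serial broth microdilution per NCCLS. Chloromycin and norfloxacin as reference drugs; DMSO with inoculum, no drug, as solvent control. Incubation 37 °C for 24 h. Growth read visually and spectrophotometrically. MIC is the lowest concentration completely inhibiting growth; triplicate.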

Bacillus subtilis = assay: Antibacterial activity against Bacillus subtilis ATCC 21216 after 24 hrs by NCCLS two fold broth microdilution method; type: functional; conditions: ATCC 21216, 24 h; procedure, shortened: as §1
Micrococcus luteus = assay: Antibacterial activity against Micrococcus luteus ATCC 4698 after 24 hrs by NCCLS two fold broth microdilution method; type: functional; conditions: NCTC 2665, 24 h; procedure, shortened: as §1
Bacillus = assay: Antibacterial activity against Bacillus proteus ATCC 13315 after 24 hrs by NCCLS two fold broth microdilution method; type: functional; conditions: ATCC 13315, 24 h; procedure, shortened: as §1
Escherichia coli = assay: Antibacterial activity against Escherichia coli ATCC 8099 after 24 hrs by NCCLS two fold broth microdilution method; type: functional; conditions: ATCC 8099, 24 h
Procedure, shortened: as §1, with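 “NCCLS.” for “NCCLS. Compounds were dissolved in DMSO as stocks, then diluted in Mueller–Hinton broth to final concentrations of 0.5–512 µg/mL.”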

Pseudomonas aeruginosa = assay: Antibacterial activity against Pseudomonas aeruginosa ATCC 27853 after 24 hrs by NCCLS two fold broth microdilution method; type: functional; conditions: ATCC 27853, 24 h
Procedure, shortened: as §1, with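 “NCCLS.” for “NCCLS. Compounds were dissolved in DMSO as stocks, then diluted in Mueller–Hinton broth to final concentrations of 0.5–512 µg/mL.”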

Salmonella typhi = assay: Antibacterial activity against Bacillus typhi after 24 hrs by NCCLS two fold broth microdilution method; type: functional, Salmonella enterica subsp. enterica serovar Typhi; conditions: Salmonella enterica
Procedure, shortened: as §2, with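 “NCCLS. DMSO stocks diluted in Mueller–Hinton broth to 512, 256, 128, 64, 32, 16, 8, 4, 2, 1, 0.5 µg/mL.” for “NCCLS.”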

Candida albicans = assay: Antifungal activity against Candida albicans ATCC 76615 after 24 hrs by NCCLS two fold broth microdilution method; type: functional; conditions: ATCC 76615, 24 h
Procedure, shortened: (§3)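 Two-fold serial microdilution following NCCLS. A spore suspension in sterile distilled water was prepared from one-day-old cultures grown on Sabouraud agar and adjusted to a final 1–5 × 10^3 spores/mL. DMSO stocks were diluted in RPMI 1640 to eleven concentrations (0.5–512 µg/mL), inoculated and held at 35 °C for 24 h. Growth was read visually and spectrophotometrically, MIC was the lowest concentration with complete inhibition, and runs were in triplicate.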

Pichia norvegensis = assay: Antifungal activity against Candida mycoderma after 24 hrs by NCCLS two fold broth microdilution method; type: functional
Cyberlindnera jadinii = assay: Antifungal activity against Candida utilis after 24 hrs by NCCLS two fold broth microdilution method; type: functional; conditions: Williopsis jadinii; procedure, shortened: as §3
Saccharomyces cerevisiae = assay: Antifungal activity against Saccharomyces cerevisiae after 24 hrs by NCCLS two fold broth microdilution method; type: functional; procedure, shortened: as §3
Aspergillus flavus = assay: Antifungal activity against Aspergillus flavus after 24 hrs by NCCLS two fold broth microdilution method; type: functional; procedure, shortened: as §3

Row | SMILES | MIC (Staphylococcus aureus [1]) | MIC (Staphylococcus aureus [2]) | MIC (Bacillus subtilis) | MIC (Micrococcus luteus) | MIC (Bacillus) | MIC (Escherichia coli) | MIC (Pseudomonas aeruginosa) | MIC (Salmonella typhi) | MIC (Candida albicans) | MIC (Pichia norvegensis) | MIC (Cyberlindnera jadinii) | MIC (Saccharomyces cerevisiae) | MIC (Aspergillus flavus)
1 | CC(=O)Nc1ccc(S(=O)(=O)Cc2nc3ccccc3[nH]2)cc1 | 32 µg/mL (≈ 97.2 µM) | 128 µg/mL (≈ 389 µM) | 32 µg/mL (≈ 97.2 µM) | 128 µg/mL (≈ 389 µM) | 64 µg/mL (≈ 194 µM) | 64 µg/mL (≈ 194 µM) | 32 µg/mL (≈ 97.2 µM) | 128 µg/mL (≈ 389 µM) | 32 µg/mL (≈ 97.2 µM) | 64 µg/mL (≈ 194 µM) | 16 µg/mL (≈ 48.6 µM) | 32 µg/mL (≈ 97.2 µM) | 128 µg/mL (≈ 389 µM)
2 | CCn1c(CS(=O)(=O)c2ccc(N)cc2)nc2ccccc21 | 64 µg/mL (≈ 203 µM) | 128 µg/mL (≈ 406 µM) | 64 µg/mL (≈ 203 µM) | 128 µg/mL (≈ 406 µM) | 64 µg/mL (≈ 203 µM) | 64 µg/mL (≈ 203 µM) | 64 µg/mL (≈ 203 µM) | 128 µg/mL (≈ 406 µM) | 256 µg/mL (≈ 812 µM) | 512 µg/mL (≈ 1620 µM) | 64 µg/mL (≈ 203 µM) | 512 µg/mL (≈ 1620 µM) | 32 µg/mL (≈ 101 µM)
3 | CC(=O)Nc1ccc(S(=O)(=O)Cc2nc3ccccc3n2Cc2cccc(F)c2)cc1 | 512 µg/mL (≈ 1170 µM) | 256 µg/mL (≈ 585 µM) | 512 µg/mL (≈ 1170 µM) | 512 µg/mL (≈ 1170 µM) | 256 µg/mL (≈ 585 µM) | 128 µg/mL (≈ 293 µM) | 256 µg/mL (≈ 585 µM) | 128 µg/mL (≈ 293 µM) | 256 µg/mL (≈ 585 µM) | 512 µg/mL (≈ 1170 µM) | 512 µg/mL (≈ 1170 µM) | 32 µg/mL (≈ 73.1 µM) | 256 µg/mL (≈ 585 µM)
4 | CC(=O)Nc1ccc(S(=O)(=O)Cc2nc3ccccc3n2Cc2ccc(Cl)cc2)cc1 | 512 µg/mL (≈ 1130 µM) | 512 µg/mL (≈ 1130 µM) | 256 µg/mL (≈ 564 µM) | 128 µg/mL (≈ 282 µM) | 256 µg/mL (≈ 564 µM) | 128 µg/mL (≈ 282 µM) | 512 µg/mL (≈ 1130 µM) | 64 µg/mL (≈ 141 µM) | 128 µg/mL (≈ 282 µM) | 32 µg/mL (≈ 70.5 µM) | 512 µg/mL (≈ 1130 µM) | 64 µg/mL (≈ 141 µM) | 512 µg/mL (≈ 1130 µM)
5 | Nc1ccc(S(=O)(=O)Cc2nc3ccccc3n2Cc2cccc(Cl)c2)cc1 | 32 µg/mL (≈ 77.7 µM) | 512 µg/mL (≈ 1240 µM) | 512 µg/mL (≈ 1240 µM) | 256 µg/mL (≈ 621 µM) | 256 µg/mL (≈ 621 µM) | 32 µg/mL (≈ 77.7 µM) | 256 µg/mL (≈ 621 µM) | 512 µg/mL (≈ 1240 µM) | 512 µg/mL (≈ 1240 µM) | 512 µg/mL (≈ 1240 µM) | 512 µg/mL (≈ 1240 µM) | 256 µg/mL (≈ 621 µM) | 16 µg/mL (≈ 38.8 µM)
6 | O=C(N[C@H](CO)[C@H](O)c1ccc([N+](=O)[O-])cc1)C(Cl)Cl [CHLORAMPHENICOL] | 8 µg/mL (≈ 24.8 µM) | – | 32 µg/mL (≈ 99 µM) | 8 µg/mL (≈ 24.8 µM) | 32 µg/mL (≈ 99 µM) | – | – | 32 µg/mL (≈ 99 µM) | – | – | – | – | –
7 | CCCCCCCCn1c(CS(=O)(=O)c2ccc(NC(C)=O)cc2)nc2ccccc21 | 64 µg/mL (≈ 145 µM) | 512 µg/mL (≈ 1160 µM) | 128 µg/mL (≈ 290 µM) | 256 µg/mL (≈ 580 µM) | 256 µg/mL (≈ 580 µM) | 512 µg/mL (≈ 1160 µM) | 256 µg/mL (≈ 580 µM) | 512 µg/mL (≈ 1160 µM) | 512 µg/mL (≈ 1160 µM) | 512 µg/mL (≈ 1160 µM) | 512 µg/mL (≈ 1160 µM) | 8 µg/mL (≈ 18.1 µM) | 512 µg/mL (≈ 1160 µM)
8 | OC(Cn1cncn1)(Cn1cncn1)c1ccc(F)cc1F [FLUCONAZOLE] | – | – | – | – | – | – | – | – | 1 µg/mL (≈ 3.27 µM) | 4 µg/mL (≈ 13.1 µM) | 8 µg/mL (≈ 26.1 µM) | 16 µg/mL (≈ 52.2 µM) | 256 µg/mL (≈ 836 µM)
9 | CCCn1c(CS(=O)(=O)c2ccc(NC(C)=O)cc2)nc2ccccc21 | 128 µg/mL (≈ 345 µM) | 64 µg/mL (≈ 172 µM) | 16 µg/mL (≈ 43.1 µM) | 256 µg/mL (≈ 689 µM) | 64 µg/mL (≈ 172 µM) | 128 µg/mL (≈ 345 µM) | 128 µg/mL (≈ 345 µM) | 32 µg/mL (≈ 86.1 µM) | 64 µg/mL (≈ 172 µM) | 16 µg/mL (≈ 43.1 µM) | 64 µg/mL (≈ 172 µM) | 16 µg/mL (≈ 43.1 µM) | 128 µg/mL (≈ 345 µM)
10 | CC(=O)Nc1ccc(S(=O)(=O)Cc2nc3ccccc3n2CCCCCn2c3ccccc3c3ccccc32)cc1 | 256 µg/mL (≈ 453 µM) | 512 µg/mL (≈ 907 µM) | 512 µg/mL (≈ 907 µM) | 128 µg/mL (≈ 227 µM) | 512 µg/mL (≈ 907 µM) | 512 µg/mL (≈ 907 µM) | 16 µg/mL (≈ 28.3 µM) | 64 µg/mL (≈ 113 µM) | 512 µg/mL (≈ 907 µM) | 32 µg/mL (≈ 56.7 µM) | 512 µg/mL (≈ 907 µM) | 32 µg/mL (≈ 56.7 µM) | 128 µg/mL (≈ 227 µM)

From ChEMBL document CHEMBL4138085, “Design, synthesis and antimicrobial evaluation of novel benzimidazole-incorporated sulfonamide analogues” (Eur J Med Chem, 2017)
